Experiments:
Type in all cases: cell-based, human
[1] = system: DLBCL cells with SIRT3 shRNA; test: Rescue of autophagy; settings: DMKG 4 mM for 3-4 hr
How it was run: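 DLBCL cells carrying SIRT3 or control shRNA were incubated with test compound (4 mM) for 3-4 hr, then collected for Western blot with LC3 and SIRT3 antibodies. Detection used a peroxidase-conjugated secondary antibody and enhanced chemiluminescence. LC3II/LC3I ratios were obtained by densitometry and normalized to control cells.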

[2] = system: SIRT3 depleted HBL1 cells; test: Rescue of proliferation arrest caused by SIRT3 depletion; settings: HBL1, Figure S5D
[3] = system: SIRT3 depleted Karpas 422 cells; test: Rescue of proliferation arrest caused by SIRT3 depletion; settings: Karpas 422, 4-day exposure
How it was run: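 Karpas 422 cells were infected with YFP-carrying lentivirus bearing SIRT3 or control shRNA and exposed for 4 days to test compounds, alone or combined. Viable YFP+ (transduced) and YFP− (non-transduced) populations were quantified by flow cytometry. Abundance was normalized to the first time point.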

[4] = system: SIRT3 depleted OCI-LY1 cells; test: Rescue of proliferation arrest caused by SIRT3 depletion; settings: OCI-LY1, Figure S5C

SMILES | Rescue of LC3II/LC3I ratios (autophagy) after SIRT3 depletion [1] | Rescue of proliferation arrest caused by SIRT3 depletion [2] | Rescue of proliferation arrest caused by SIRT3 depletion [3] | Rescue of proliferation arrest caused by SIRT3 depletion [4]
COC(=O)CCC(=O)C(=O)OC [DMKG, dimethyl-αKG] | rescued LC3II/LC3I ratios | required both DMKG and MP | DMKG alone rescued | DMKG alone rescued
COC(=O)C(C)=O [MP, methyl-pyruvate] | – | required both DMKG and MP | – | –

Reference: article PMC7534582 (Cancer cell, 2019)
